# Screening results: PubChem, Sanford-Burnham Center for Chemical Genomics
# Most compounds without a hit are left out; they make up all but 0.79% or so of the library.
# mIAP inh = blocks mouse intestinal alkaline phosphatase; 0.2% of 330,000 active; inhibition, % at 10 µM; purified mouse IAP, CDP-Star luminescence, 30 min; AID 2806;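 active = inhibition of at least 40% at 10 µM in the primary screen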;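 also: plate controls were DMSO with enzyme for no effect and no enzyme wells for full effect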
# mIAP act = mouse IAP activation | muIAP, CDP-Star luminescence, 30 min; hits give high values; 1 = vehicle-only enzyme signal, 0 = enzyme-free wells | activation factor at 10 µM | 0.24% of 330,000 active | AID 2805;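 active = activation factor of at least 2 at 20 µM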
#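 System: Mouse IAP enzyme | Also added: CDP-Star substrate | Dosing: Compounds dispensed in DMSO | Schedule: 30 min enzyme-substrate-compound incubation at room temperature | Technique: Chemiluminescence readout | Control set: DMSO-only wells and no-enzyme negative control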
# bIAP activator = intestinal alkaline phosphatase (bovine) activation; 0.17% of 200,000 active; activation factor at 20 µM; AID 1016; purified bovine IAP, CDP-star luminescence, 30 min; hits give high values; fold of DMSO-control signal, blank-subtracted;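 active = activation factor of 2 or more at 20 µM, a signal rise over negative controls twice the positive control's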
# hIAP inh = blocks human intestinal alkaline phosphatase; P09923; 0.12% of 330,000 active; AID 2544; purified IAP, CDP-Star luminescence, 30 min; inhibition, % at 10 µM;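 active = inhibition reaching a set limit with compound at 10 µM in the primary screen, cut at about 35% in these data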;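 also: plate controls were DMSO wells with enzyme for no effect and no-enzyme buffer wells for full effect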
# Target sequence (P09923 whole entry, looked up): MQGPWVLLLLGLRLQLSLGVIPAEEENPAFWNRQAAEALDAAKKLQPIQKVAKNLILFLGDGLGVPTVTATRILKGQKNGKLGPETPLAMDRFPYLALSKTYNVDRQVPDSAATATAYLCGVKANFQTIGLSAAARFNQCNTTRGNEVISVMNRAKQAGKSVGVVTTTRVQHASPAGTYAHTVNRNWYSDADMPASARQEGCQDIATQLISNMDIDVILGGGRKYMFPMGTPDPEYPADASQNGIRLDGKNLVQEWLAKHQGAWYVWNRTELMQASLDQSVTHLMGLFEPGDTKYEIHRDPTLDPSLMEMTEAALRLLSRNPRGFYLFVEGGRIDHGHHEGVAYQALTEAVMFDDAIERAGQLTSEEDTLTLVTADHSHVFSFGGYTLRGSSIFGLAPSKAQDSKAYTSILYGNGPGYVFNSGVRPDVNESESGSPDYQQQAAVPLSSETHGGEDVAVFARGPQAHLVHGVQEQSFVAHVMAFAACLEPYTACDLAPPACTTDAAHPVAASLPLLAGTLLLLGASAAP
# bIAP inhibitor = intestinal alkaline phosphatase (bovine) inhibition; purified bovine IAP, CDP-star luminescence, 30 min; inhibition, % at 20 µM; 190,000 tested, under 10 active; AID 1019;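 active = over 50% inhibition of intestinal alkaline phosphatase at 20 µM in the single-dose screen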
#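 Incubation: 30 min reaction at room temperature / Material: purified bovine intestinal alkaline phosphatase (IAP) enzyme / Input: enzyme at 1/65,000,000 dilution / Dosing: 20 µM single dose / Signal: CDP-star luminescence signal / Reagent: CDP-star chemiluminescent phosphatase substrate, 30 µM final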
# hIAP activ = increases human intestinal alkaline phosphatase activity. AID 2524. P09923. purified human IAP, CDP-Star luminescence, 30 min; hits give high values; 1 = vehicle-only enzyme, 0 = enzyme-free background. 0.16% of 330,000 active. activation factor at 10 µM;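 active = activation factor of the enzyme at least 2-fold when tested at 20 µM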
# mIAP inh confirm = mouse IAP inhibition confirmation. shares compounds with mIAP inh. purified mouse IAP, CDP-Star luminescence, 30 min. inhibition, % at 10 µM. 4.7% of 11,000 active. AID 434971;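 active = inhibition of at least 40% at 10 µM in either of the two replicates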;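 also: plate controls were DMSO wells with enzyme for no effect and buffer wells lacking enzyme for full effect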
# Active calls of the source: *; i = inactive; nt = not tested or not shown.
SMILES,mIAP inh,mIAP act,bIAP activator,hIAP inh,bIAP inhibitor,hIAP activ,mIAP inh confirm
Cc1cc(C)cc(NC(=O)CCc2ccc(C)o2)c1,35,0.65,nt,0,nt,1,nt
O=C1SC(SCc2ccccc2)=N/C1=C\c1ccco1,25,0.75,0.8,8,21,0.92,nt
Cc1cccc(NC(=O)NC2CCCc3ccccc32)c1 (stereo unspecified),-168,2.7*,nt,7,nt,0.93,-236
COc1ccc(Cl)cc1NC(=S)NCCC(c1ccccc1)c1ccccc1,-298,4*,0.9,-22,10,1.2,-107
N#CC1=C2SCN(c3ccc(F)cc3)CN2C(=O)CC1c1cccc(F)c1 (stereo unspecified),60*,0.4,0.9,12,11,0.88,59*
S=C(NCCC(c1ccccc1)c1ccccc1)Nc1ccc(Cl)cc1,-491,5.9*,1.3,-15,-32,1.1,-110
Cc1ccc(S(=O)(=O)NCC(=O)N/N=C/c2ccc(Cl)cc2Cl)cc1,-2,1,1,3,3,0.97,nt
CCOc1ccc(C2Nc3ccc4ccccc4c3-c3c2c(=O)oc2ccccc32)cc1 (stereo unspecified),2,0.98,1.7,1,-70,0.99,nt
O=C1c2c(O)cc(O)cc2O[C@H](c2ccc(O)c(O)c2)[C@@H]1O,64*,0.36,0.8,9,24,0.91,58*
COc1ccc(CN2CC[C@H]3C=CC[C@@H](C(=O)Nc4ccc(Cl)c(C(F)(F)F)c4)[C@H]3C2=O)cc1OC,-110,2.1*,nt,9,nt,0.91,-185
O=C(O)CCN1C(=O)/C(=C\c2ccc(-c3nc4ccccc4s3)o2)SC1=S,53*,0.47,0.4,-19,nt,1.2,62*
Cc1ccc(Cl)cc1-n1c(SCC(=O)NCCC2=CCCCC2)nc2n[nH]c(C)c2c1=N,2,0.98,nt,-66,nt,1.7,nt
COc1ccc(CNC(=O)CN2C(=O)CSc3ccc(S(=O)(=O)N4CCOCC4)cc32)c(OC)c1,-3,1,nt,-17,nt,1.2,nt
NS(=O)(=O)c1ccc(-c2ccc(/C=N/NC(=O)c3ccc([N+](=O)[O-])cc3)o2)cc1,42*,0.58,nt,-38,nt,1.4,45*
Oc1ccc(-c2csc(Nc3cccc4ccccc34)n2)cc1O,63*,0.37,nt,32,nt,0.68,80*
Cc1ccc(C)c(CN2CCC(CNC(=O)Nc3ccc(F)c(Cl)c3)CC2)c1,-235,3.4*,nt,-54,nt,1.5,-98
COCCn1nnnc1C(c1cc2cc(C)ccc2[nH]c1=O)N1CCc2ccccc21 (stereo unspecified),39,0.61,0.9,15,7,0.85,nt
Cc1ccc(CNC(=O)C2(NC(=O)Nc3ccc(C)cc3)CCCCC2)cc1,i,6.6*,1.1,4,-7,0.96,-198
CSc1nsc(SC)c1NC(=O)OCc1ccccc1,3,0.97,0.6,-8,44,1.1,nt
O=C(CSCc1cnn(-c2ccccc2)c1-n1cccc1)NCc1cccnc1,-2,1,1.3,5,-34,0.95,nt
COc1cc(NC(=O)NCC2CCN(Cc3ccccc3F)CC2)cc(OC)c1,-208,3.1*,nt,-32,nt,1.3,-167
Cc1cc(C)cc(NC(=O)Nc2ccc(-n3ccc(C(F)(F)F)n3)cc2)c1,-288,3.9*,nt,-16,nt,1.2,-136
NS(=O)(=O)c1ccc2c(c1)oc(=O)c1cc(S(N)(=O)=O)ccc12,48*,0.52,0.9,3,9,0.97,57*
Cc1ccc(N2CSC3=C(C#N)C(c4cccs4)CC(=O)N3C2)cc1 (stereo unspecified),46*,0.54,0.8,-14,17,1.1,46*
O=C(CCNC(=O)c1ccc([N+](=O)[O-])cc1)Nc1cccc(S(=O)(=O)N2CCOCC2)c1,-9,1.1,nt,13,nt,0.87,nt
SMILES,mIAP inh,mIAP act,bIAP activator,hIAP inh,bIAP inhibitor,hIAP activ,mIAP inh confirm
COc1ccc(CN2C3CCCC2CC(NC(=O)Nc2cccc(C)c2)C3)cc1 (stereo unspecified),i,12*,0.9,5,7,0.95,i
Cc1cc(C)cc(N2C(N)=NC(N)=NC2c2ccccc2F)c1 (stereo unspecified),1,0.99,nt,-5,nt,1.1,nt
COc1ccc(CN2C3CCCC2CC(NC(=O)Nc2ccccc2C)C3)cc1 (stereo unspecified),-198,3*,0.9,9,6,0.91,-143
O=C(NNC(=S)NC(=O)c1cccs1)c1ccc(O)cc1,60*,0.41,nt,-62,nt,1.6,64*
Cc1ccc(CNC(=O)c2cc(-c3ccccc3)nn2Cc2cc(C)no2)cc1,-122,2.2*,nt,0,nt,1,-126
CCN1/C(=C\c2ccc3cc(C)ccc3[n+]2CC)Sc2cc(C)c(C)cc21,nt,nt,0.6,nt,37,nt,nt
CCN(Cc1ccccc1)C(c1cc2cc(C)ccc2[nH]c1=O)c1nnnn1CCOC (stereo unspecified),56*,0.44,0.8,-13,16,1.1,57*
C#CCOCCOCCOCCNc1nc(N2CCN(C(=O)CCCCCCCCCCNC(=O)[C@H]([C@@H](C)CC)n3cc(CCCCCN)nn3)CC2)nc(N2CCN(C(=O)CCCCCCCCCCNC(=O)[C@@H]([C@H](C)CC)n3cc(CCCCCN)nn3)CC2)n1,i,6.6*,nt,3,nt,0.97,i
C#CCOCCOCCOCCNc1nc(N2CCN(C(=O)CCCCCCCCCCNC(=O)[C@H]([C@@H](C)CC)n3cc(CCCCN=C(N)N)nn3)CC2)nc(N2CCN(C(=O)CCCCCCCCCCNC(=O)[C@@H]([C@H](C)O)n3cc(C)nn3)CC2)n1,-366,4.7*,nt,-8,nt,1.1,i
O=C(O)C1Nc2c(O)cc(Cl)c([N+](=O)[O-])c2C2C=CCC12 (stereo unspecified),75*,0.25,0.8,-10,17,1.1,79*
O=C(CN1C(=O)c2ccccc2S1(=O)=O)c1ccc(O)c(O)c1,53*,0.47,nt,-4,nt,1,57*
CC(=O)Nc1ccccc1OCc1cnc(Cl)s1,-5,1,0.9,-14,6,1.1,nt
COc1ccc(C(=O)N/C(=C\c2ccco2)C(=O)NCCCn2ccnc2)cc1,8,0.92,0.9,6,5,0.94,nt
COc1cc(NC(=O)COC(C)=O)cc(OC)c1OC,8,0.92,1.1,1,-10,0.99,nt
